# Measured values collected from several papers.
# Maoa: Amine oxidase [flavin-containing] A (Maoa, Rattus norvegicus, UniProt P21396)
# CDK4: Cyclin-dependent kinase 4 (CDK4, Homo sapiens, UniProt P11802)
# REN: Renin (REN, Homo sapiens, UniProt P00797)
Compound,target,observed,mode,method,concentration,inhibition [%]
Cn1cc(-c2cc(F)cc(N3CCn4c(cc5c4CCCC5)C3=O)c2CO)cc(Nc2ccc(N3CCN(C4COC4)CC3)cn2)c1=O,"Serine/threonine-protein kinase 3 (STK3, Homo sapiens, UniProt Q13188)",enzyme activity,inhibitor,,0.1 µM,13
O=C(Nc1cccnn1)N1CCN([C@@H]2CCOc3cc(C(F)(F)F)ccc32)CC1,Maoa,cell-free assay,,,20 µM,14
CCOC(=O)[C@H]1Cc2c(cc([N+](=O)[O-])cc2[N+](=O)[O-])[C@@H](O)[C@@]12C(=O)Nc1ccc(C)cc12,CDK4,cell-free assay,inhibitor,TR-FRET,1 µM,67.8
Cc1ncc(C)n2nc(/C=C/c3nc(N4CCCC4)cc(N4CCOCC4)n3)nc12,Maoa,ligand displacement,,,10 µM,2
COc1cc(Nc2ncc(F)c(Nc3ccc4c(n3)NC(=O)C(C)(C)O4)n2)cc(OC)c1OC,"Serine/threonine-protein kinase DCLK1 (DCLK1, Homo sapiens, UniProt O15075)",binding,,,10 µM,59
CCOC(=O)[C@H]1Cc2c(cc([N+](=O)[O-])cc2[N+](=O)[O-])[C@@H](O)[C@@]12C(=O)Nc1cccc(Br)c12,CDK4,cell-free assay,inhibitor,TR-FRET,1 µM,45.6
C#Cc1n[nH]c2c(-c3cn(C(C)c4ccccn4)c(=O)[nH]c3=O)cc(F)cc12 (stereo not drawn),"Ephrin type-A receptor 5 (EPHA5, Homo sapiens, UniProt P54756)",enzyme activity,inhibitor,,1 µM,4
Clc1ccc2c(C3CCN(CCc4c[nH]c5ccccc45)CC3)c[nH]c2c1,Maoa,ligand displacement,,radioligand,10 µM,15
CN(C)C(=O)COC(=O)Cc1ccc(OC(=O)c2ccc(NC(=N)N)cc2)cc1,REN,enzyme activity,inhibitor,,10 µM,1
CC(C)C[C@H](NC(=O)[C@H](Cc1ccccc1)NC(=O)c1cnccn1)B(O)O,"Chymotrypsinogen A (Bos taurus, UniProt P00766)",enzyme activity,inhibitor,,33 µM,53
COCCCOc1cc(C[C@@H](C[C@H](N)[C@@H](O)C[C@H](C(=O)NCC(C)(C)C(N)=O)C(C)C)C(C)C)ccc1OC,REN,enzyme activity,inhibitor,,100 pM,0
CCOC(=O)[C@H]1Cc2c(cc([N+](=O)[O-])cc2[N+](=O)[O-])[C@@H](O)[C@@]12C(=O)Nc1cc(Br)ccc12,CDK4,cell-free assay,inhibitor,TR-FRET,1 µM,59
CCOC(=O)c1ccc(OC(=O)CCCCCNC(=N)N)cc1,REN,enzyme activity,inhibitor,,10 µM,0
CCOC(=O)[C@H]1Cc2c(cc([N+](=O)[O-])cc2[N+](=O)[O-])[C@H](O)[C@]12C(=O)Nc1ccc(Cl)cc12,CDK4,cell-free assay,inhibitor,TR-FRET,1 µM,45.2
c1ccc(C(NCCNC(c2ccccc2)c2ccccc2)c2ccccc2)cc1,REN,enzyme activity,inhibitor,,10 µM,30
